Results reported in ChEMBL document CHEMBL1921724, “In search of a cytostatic agent derived from the alkaloid lycorine: synthesis and growth inhibitory properties of lycorine derivatives” (Bioorg Med Chem, 2011).

How the values were obtained:
MCF7 = assay: Growth inhibition of human MCF7 cells after 72 hrs by MTT assay; format: functional; conditions: MCF7, 72 h
[1] = Growth inhibition of pro-apoptotic stimuli-sensitive human Hs683 cells after 72 hrs by MTT assay; format: functional; conditions: Hs 683, 72 h
How it was run: (§1)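 Cells seeded at 10,000 to 40,000 cells/mL depending on cell type and allowed to attach for 24 h. They were then cultured 72 h with or without compound (untreated control). Living cells were measured by MTT reduction to formazan, read at 570 nm against a 630 nm reference. GI50 was derived from the growth levels.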

T98G = assay: Growth inhibition of pro-apoptotic stimuli-resistant human T98G cells after 72 hrs by MTT assay; format: functional; how it was run: as §1
A549 = assay: Growth inhibition of pro-apoptotic stimuli-resistant human A549 cells after 72 hrs by MTT assay; format: functional; conditions: A549, 72 h; how it was run: as §1
B16-F10 = assay: Growth inhibition of pro-apoptotic stimuli-sensitive mouse B16F10 cells after 72 hrs by MTT assay; format: functional; conditions: B16-F10, 72 h; how it was run: as §1
SK-MEL-28 = assay: Growth inhibition of pro-apoptotic stimuli-resistant human SK-MEL-28 cells after 72 hrs by MTT assay; format: functional; conditions: SK-MEL-28, 72 h; how it was run: as §1
[2] = Growth inhibition of pro-apoptotic stimuli-resistant human U373 cells after 72 hrs by MTT assay; format: functional, U-373MG ATCC; conditions: U373 MG; how it was run: as §1
[3] = Chemical stability of the compound at pH 5 to 7.4; format: physicochemical; conditions: buffer
PC-3 = assay: Growth inhibition of human PC3 cells after 72 hrs by MTT assay; format: functional; conditions: PC-3, 72 h
[4] = Ratio of lycorine GI50 to compound GI50 for pro-apoptotic stimuli-resistant human U373 cells after 72 hrs by MTT assay; format: functional, U-373MG ATCC

| SMILES | GI50 (MCF7) [µM] | GI50 [1] [µM] | GI50 (T98G) [µM] | GI50 (A549) [µM] | GI50 (B16-F10) [µM] | GI50 (SK-MEL-28) [µM] | GI50 [2] [µM] | Stability [3] [days] | GI50 (PC-3) [µM] | RatioGI50 [4] |
| --- | --- | --- | --- | --- | --- | --- | --- | --- | --- | --- |
| CCCCCCCCCCCCCCCCCC(=O)O[C@H]1[C@H]2c3cc4c(cc3CN3CCC(=C[C@@H]1O)[C@H]23)OCO4 | 38 | 24 | 16 | 23 | 23 | 34 | 8 | 3 | 26 | – |
| C=CCO[C@H]1[C@H]2c3cc4c(cc3CN3CCC(=C[C@@H]1OCC=C)[C@H]23)OCO4 [DIALLYLLYCORINE] | 0.2 | 2 | 4 | 4 | 4 | 6 | 0.03 | – | 1 | 100 |
| CCCCCCCC/C=C\CCCCCCCC(=O)O[C@H]1[C@H]2c3cc4c(cc3CN3CCC(=C[C@@H]1O)[C@H]23)OCO4 | 30 | 14 | 0.8 | 14 | 21 | 30 | 4 | 3 | 22 | – |
